Source: PMC2951323 (Nature, 2009)
Each block holds one molecule with its values, some of them ahead of it. Bridge positions count the residues as written; N and C are the ends. Square brackets hold non-standard residues; d marks the D form. Ends that are not written are not given here. Peptide text beside a SMILES is read from it. * marks the point of attachment. FITC = O=C1OC2(c3ccc(O)cc3Oc3cc(O)ccc32)c2ccc(NC(=S)*)cc21; S5 = C=CCCC[C@](C)(N)C(=O)O; βAla = NCCC(=O)O

Tests used:
[1] = system: constitutively activated NOTCH1; test: NOTCH1-dependent dual-luciferase reporter-gene assay; type: cell-based; conditions: signal normalized to Renilla luciferase control
RAMANK–CSL complex = RAMANK–CSL complex (Homo sapiens, UniProt P46531+Q06330); test: Fluorescence polarization binding of FITC–SAHM peptides to RAMANK–CSL
How it was run: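 FITC-labelled stapled test peptides titrated against recombinant human RAMANK (NOTCH1 aa 1761–2127) pre-complexed with human CSL (aa 9–435). Both proteins were expressed and purified as previously reported. Buffer was 20 mM Tris pH 8.4, 150 mM NaCl, 1 mM EDTA and 1 mM DTT. Polarization was read at λex 485 nm and λem 525 nm. Data are mean ± s.d., n = 3.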

[2] = type: cell-based
[3] = target: pre-formed RAMANK–CSL complex (human, UniProt P46531 1761-2127; Q06330 23-449); test: fluorescence polarisation
pre-formed RAMANK–CSL complex, sequence (P46531 1761-2127, chain 1 of 2): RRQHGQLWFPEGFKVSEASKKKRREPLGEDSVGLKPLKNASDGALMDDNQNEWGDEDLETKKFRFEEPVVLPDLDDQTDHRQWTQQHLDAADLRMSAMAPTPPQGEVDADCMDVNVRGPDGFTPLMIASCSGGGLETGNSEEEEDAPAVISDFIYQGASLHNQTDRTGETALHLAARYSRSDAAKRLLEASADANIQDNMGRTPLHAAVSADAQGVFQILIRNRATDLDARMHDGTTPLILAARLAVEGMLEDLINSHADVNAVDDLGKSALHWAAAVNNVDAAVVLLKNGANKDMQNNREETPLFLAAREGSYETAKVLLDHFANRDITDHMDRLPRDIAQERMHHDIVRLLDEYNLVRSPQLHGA
pre-formed RAMANK–CSL complex, sequence (Q06330 23-449, chain 2 of 2): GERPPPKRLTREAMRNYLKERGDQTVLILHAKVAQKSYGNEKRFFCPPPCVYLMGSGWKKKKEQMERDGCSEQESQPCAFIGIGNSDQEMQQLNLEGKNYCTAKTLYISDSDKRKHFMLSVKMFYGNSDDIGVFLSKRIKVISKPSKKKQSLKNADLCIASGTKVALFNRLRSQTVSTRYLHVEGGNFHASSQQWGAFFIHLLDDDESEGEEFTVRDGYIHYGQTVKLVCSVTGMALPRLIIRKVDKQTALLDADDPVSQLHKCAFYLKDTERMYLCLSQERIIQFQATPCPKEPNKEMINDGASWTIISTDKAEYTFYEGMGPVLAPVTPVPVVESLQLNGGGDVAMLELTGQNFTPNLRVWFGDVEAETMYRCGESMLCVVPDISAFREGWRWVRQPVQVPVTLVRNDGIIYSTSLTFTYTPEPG

repression of luciferase activity [1]: near complete repression
Molecule: C[C@H](NC(=O)Cc1cc(F)cc(F)c1)C(=O)N[C@H](C(=O)OC(C)(C)C)c1ccccc1 [DAPT]

Kd (RAMANK–CSL complex): 120 ± 20 nM | uptake at 4 °C relative to 37 °C ([2]; FITC-labelled peptide, 4 °C vs 37 °C): diminished
Molecule: CC[C@H](C)[C@H](NC(=O)[C@H](CCCNC(=N)N)NC(=O)[C@H](CCCNC(=N)N)NC(=O)[C@H](CCCNC(=N)N)NC(=O)[C@H](CC(C)C)NC(=O)[C@H](CCCNC(=N)N)NC(=O)[C@H](CCC(=O)O)NC(=O)CCNC(=S)Nc1ccc2c(c1)C(=O)OC21c2ccc(O)cc2Oc2cc(O)ccc21)C(=O)N[C@@]1(C)CCCC=CCCC[C@@](C)(C(=O)N[C@@H](Cc2c[nH]cn2)C(=O)N[C@@H](Cc2c[nH]cn2)C(=O)N[C@@H](CO)C(=O)N[C@H](C(N)=O)[C@@H](C)O)NC(=O)[C@H](CCCNC(=N)N)NC(=O)[C@H](CS)NC(=O)[C@H](CC(C)C)NC1=O [FITC–SAHM1] ({FITC-βAla}-ERLRRRI[S5]LCR[S5]HHST-NH2; staple 8-12; N-terminus assumed)
intracellular distribution ([2]; FITC-labelled peptide): distributed throughout the cytoplasm and nucleus | cellular uptake (cell penetration) ([2]; FITC-labelled peptides, quantitative epifluorescence microscopy): robust and roughly equivalent cellular uptake

binding affinity for RAMANK–CSL compared with FITC–SAHM1 (in words) (RAMANK–CSL complex; fluorescence polarization, same buffer): markedly diminished affinity
Molecule: FITC–MAML1(21–36): FITC-labelled unmodified MAML1(21–36) peptide ({FITC}-ERLRRRIELCRRHHST; UniProt Q92585 21-36, looked up, fragment)

IC50 [3]: 3900 nM
B1: dnMAML1 (dominant-negative fragment of MAML1, amino acids 13–74) (domain or fragment, human, UniProt Q92585 13-74, looked up)
chain: LPRHSAVMERLRRRIELCRRHHSTCEARYEAVSPERLELERQHTFALHQRCIQAKAKRAGKH
